Non-standard residues stand in square brackets, D forms with d. Residues, ends and D or L forms follow the SMILES beside them. Gly(decyl) = CCCCCCCCCC[C@H](N)C(=O)O; Aoc(2) = CCCCCC[C@H](N)C(=O)O
Columns and labels:
[1] = Apparent permeability across human Caco2 cells by LC-MS/MS analysis; type: ADME, cell-based; conditions: Caco-2
Method in brief: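 Caco-2 cells (passage 25–35, DMEM with 10% FBS, 1% NEAA) grown 21–28 days on 0.4 µm polycarbonate Transwell inserts; TEER 2.5–5 kΩ/cm2 before use. Rinsed with EDTA/DPBS then HBSS/25 mM HEPES pH 7.4, equilibrated 30 min at 37 °C. 200 µM apical dose; basolateral sampling at 30, 90, 120, 150 min. Papp from steady-state flux; 4 wells/experiment, ≥3 experiments; 14C mannitol control.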

[2] = Stability of the compound in human Caco2 cell homogenate assessed as half life by LC-MS/MS analysis; type: ADME, Colon; conditions: Caco-2 cell homogenate
Method in brief: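 Confluent Caco-2 cells (21–28 days) rinsed, sonicated, spun 2000 rpm 5 min; supernatant adjusted to 0.5 mg/mL protein. Homogenate mixed 1:1 with 200 µM compound in HBSS/HEPES. Sampled at 5–120 min, quenched with TFA-acidified water (pH 1–2). Endomorphin-1 run as enzyme-activity control. t1/2 by one-phase decay fit; 4 wells, ≥3 independent experiments.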

[3] = Stability of the compound in human plasma assessed as half life by HPLC analysis; type: ADME, cell-free
Method in brief: (§1)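 Compound at 1 mg/mL in PBS mixed 1:1 with human plasma from healthy volunteers at 37 °C. Aliquots taken at set times, put on ice, proteins precipitated with acetonitrile, spun 10,000 rpm 10 min. Supernatant run on C18 RP-HPLC (water/acetonitrile/TFA gradient), detection at 214 nm. Percent of initial peptide remaining plotted against time.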

Plasma [4] = assay: Stability of the compound in human plasma assessed as degradation by HPLC analysis; type: ADME, cell-free; method in brief: as §1
[5] = Drug level in Sprague-Dawley rat olfactory bulb at 1 mg/kg, intranasal after 10 mins by LC-MS/MS analysis; type: ADME, organism-based; design: dose 1 mg/kg; conditions: inhaled or intranasal, read-out: Drug uptake
Method in brief: (§2)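 Male Sprague–Dawley rats (450–530 g, n = 4; 2 PBS controls) under xylazine/tiletamine–zolazepam anaesthesia. Dose given as 50 µL suspension in PBS pH 7.4 through a tube inserted 15 mm into the nasal cavity. CO2 euthanasia at 10 min. Tissues and blood homogenised or diluted in cold PBS, sonicated, acetonitrile-precipitated. Quantified against standards made in brain-homogenate matrix.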

[6] = Drug level in Sprague-Dawley rat brain at 1 mg/kg, intranasal after 10 mins by LC-MS/MS analysis; type: ADME, organism-based; design: dose 1 mg/kg; conditions: inhaled or intranasal, read-out: Drug uptake; method in brief: as §2
[7] = Drug level in Sprague-Dawley rat blood at 1 mg/kg, intranasal after 10 mins by LC-MS/MS analysis; type: ADME, organism-based; design: dose 1 mg/kg; conditions: whole blood, inhaled or intranasal; method in brief: as §2
Plasma [8] = assay: Stability of the compound in human plasma by HPLC analysis; type: ADME, cell-free; method in brief: as §1

Row | Papp [1] [×10⁻⁶ cm/s] | half-life [2] [min] | Compound | also measured
1 | 2.51 | 31.7 | CCCCCC[C@H](N)C(=O)N[C@@H](Cc1ccc(O)cc1)C(=O)NCC(=O)NCC(=O)N[C@@H](Cc1ccccc1)C(=O)N[C@@H](CC(C)C)C(N)=O | half-life [3]: 8.9 min; Stability (Plasma [4]): Unstable; concentration at 10 min [5]: 59 nM; concentration at 10 min [6]: 13.5 nM; concentration at 10 min [7]: 6.53 nM
2 | – | – | CCCCCC[C@@H](N)C(=O)N[C@@H](Cc1ccc(O)cc1)C(=O)NCC(=O)NCC(=O)N[C@@H](Cc1ccccc1)C(=O)N[C@@H](CC(C)C)C(N)=O | Stability (Plasma [8]): Stable
3 | 0.763 | 13.8 | CCCCCC[C@H](NC(=O)[C@H](CC(C)C)NC(=O)[C@H](Cc1ccccc1)NC(=O)CNC(=O)CNC(=O)[C@H](Cc1ccc(O)cc1)NC(C)=O)C(N)=O (Ac-YGGFL[Aoc(2)]-NH2) | –
4 | – | 18.4 | CCCCCCCCCC[C@H](NC(=O)[C@H](CC(C)C)NC(=O)[C@H](Cc1ccccc1)NC(=O)CNC(=O)CNC(=O)[C@H](Cc1ccc(O)cc1)NC(C)=O)C(N)=O (Ac-YGGFL[Gly(decyl)]-NH2) | –
5 | 1.06 | 83 | CCCCCC[C@H](NC(C)=O)C(=O)N[C@@H](Cc1ccc(O)cc1)C(=O)NCC(=O)NCC(=O)N[C@@H](Cc1ccccc1)C(=O)N[C@@H](CC(C)C)C(N)=O (Ac-[Aoc(2)]YGGFL-NH2) | –
6 | – | 27 | CCCCCCCCCC[C@H](NC(C)=O)C(=O)N[C@@H](Cc1ccc(O)cc1)C(=O)NCC(=O)NCC(=O)N[C@@H](Cc1ccccc1)C(=O)N[C@@H](CC(C)C)C(N)=O (Ac-[Gly(decyl)]YGGFL-NH2) | –
7 | 2.43 | 14.7 | CCCCCCCCCC[C@H](N)C(=O)N[C@@H](Cc1ccc(O)cc1)C(=O)NCC(=O)NCC(=O)N[C@@H](Cc1ccccc1)C(=O)N[C@@H](CC(C)C)C(N)=O (H-[Gly(decyl)]YGGFL-NH2) | –

Row | Compound | Papp [1] [×10⁻⁶ cm/s] | half-life [2] [min] | also measured
8 | CCCCCC[C@H](NC(=O)[C@H](CC(C)C)NC(=O)[C@H](Cc1ccccc1)NC(=O)CNC(=O)CNC(=O)[C@@H](N)Cc1ccc(O)cc1)C(N)=O (H-YGGFL[Aoc(2)]-NH2) | 0.00477 | 5.4 | –
9 | CCCCCCCCCC[C@H](NC(=O)[C@H](CC(C)C)NC(=O)[C@H](Cc1ccccc1)NC(=O)CNC(=O)CNC(=O)[C@@H](N)Cc1ccc(O)cc1)C(N)=O (H-YGGFL[Gly(decyl)]-NH2) | – | 16.4 | –
10 | CC(C)C[C@H](NC(=O)[C@H](Cc1ccccc1)NC(=O)CNC(=O)CNC(=O)[C@@H](N)Cc1ccc(O)cc1)C(=O)O [ENKEPHALIN] | 0.31 | – | –

Reference: ChEMBL document CHEMBL1671797, “Lipophilic derivatives of leu-enkephalinamide: in vitro permeability, stability and in vivo nasal delivery” (Bioorg Med Chem, 2011)
